Results pooled from the literature.
Compare with care: the assays were run in different laboratories.
Cell line: MCF7
Read-out: cell growth or viability

Compound | test | conditions | IC50
FC(F)(F)c1cccc(Nc2ncnc3ccc(-c4ccc5c(c4)OCO5)cc23)c1 | MTT | 24 h | 6.74 µM
Nc1nc(Oc2ccccc2)nn1-c1ccc(C(=O)O)cc1 | MTT | – | 18.7 µM
COc1cc2ncnc(Nc3ccc(F)c(Cl)c3)c2cc1NC(=O)N/N=C/c1cccn1CCCN1CCN(C)CC1 | MTT | 72 h | 2.43 µM
c1cc2c(cc1CNCC1CCNCC1)OCO2 | MTT | 72 h | > 100 µM
Fc1cccc(Cl)c1-c1nc2ccccc2[nH]1 | MTT | 48 h | > 100 µM
O=S(=O)(NN=Cc1cn(CCN2CCOCC2)c2ccccc12)c1ccc2ccccc2c1 | MTT | 48 h | 29.9 µM
Clc1ccc(-c2nc3ccccc3n2Cc2ccccc2)cc1 | MTT | – | 40.2 µM
Oc1c(I)cc(Cl)c2cccnc12 | MTT | 48 h | 50.2 µM
COc1cccc2c1C(=O)c1c(O)c3c(c(O)c1C2=O)C[C@@](O)(C(=O)CO)C[C@@H]3O[C@H]1C[C@H](N)[C@H](O)[C@H](C)O1 | MTT | – | 3.39 µM
O=C(/C=C/c1ccccc1)c1ccccc1 | resazurin | 72 h | > 50 µM
COc1ccc(-c2nc3ccc(C)cc3[nH]2)cc1O | MTT | 48 h | 23.7 µM
COc1cccc(C(=O)O[C@@H]2CN3Cc4c(cc5c(c4OC)OCO5)[C@@]24C=C[C@H](OC)C[C@@H]34)c1 | WST-1 | – | > 10 µM
Cc1ccc2nc(-c3ccncc3)[nH]c2c1 | MTT | 48 h | 54.6 µM
CC(=O)O[C@H]1C(=O)[C@@]2(C)[C@H]([C@H](OC(=O)c3ccccc3)[C@]3(O)C[C@H](OC(=O)[C@H](O)[C@@H](NC(=O)c4ccccc4)c4ccccc4)C(C)=C1C3(C)C)[C@]1(OC(C)=O)CO[C@@H]1C[C@@H]2O | – | 72 h | 0.011 µM
Cc1ccc2nc(-c3ccc([N+](=O)[O-])cc3)n(Cc3ccc(Cl)cc3)c2c1 | MTT | – | 6.24 µM
COc1cccc2c1C(=O)c1c(O)c3c(c(O)c1C2=O)C[C@@](O)(C(=O)CO)C[C@@H]3O[C@H]1C[C@H](N)[C@H](O)[C@H](C)O1 | – | 48 h | 1.2 µM
CN1CCN(C/C=N/NC(=O)Nc2cc3c(Nc4ccc(F)c(Cl)c4)ncnc3cc2O[C@H]2CCOC2)CC1 | MTT | 72 h | 2.04 µM
O=C(/N=C1\SCC(=O)N1C1CCCCC1)c1ccc2ccccc2c1 | – | 48 h | 7.96 µM
CN(C)CCCn1cccc1/C=N/NC(=O)Nc1cc2c(Nc3ccc(F)c(Cl)c3)ncnc2cc1O[C@H]1CCOC1 | MTT | 72 h | 6.17 µM
CS(=O)(=O)c1ccc(-n2cc(/C=N/N=c3\[nH]c(-c4ccc([N+](=O)[O-])cc4)cs3)c(-c3ccc([N+](=O)[O-])cc3)n2)cc1 | MTT | 48 h | 10.1 µM
CCOc1cc(-c2nc3ccc(C)cc3[nH]2)ccc1O | MTT | 48 h | 54.9 µM
CN(C)C/C=C/C(=O)Nc1cc2c(Nc3ccc(F)c(Cl)c3)ncnc2cc1O[C@H]1CCOC1 | MTT | 72 h | 1.8 µM
COc1ccc(-c2csc(Nc3ccc4c(O)ncnc4c3)n2)cc1 | MTT | – | 9.75 µM
CCOc1ccc(-c2nc3ccccc3n2Cc2ccccc2)cc1 | MTT | – | 40.1 µM
